Tests used:
[1] = Cmax in rat at 20 mg/kg, po; format: ADME, organism-based; set-up: dose 20 mg/kg, route oral; settings: in vivo
Summary of the method: (§1)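 Healthy male rats (200–220 g), four per group, dosed orally at 20 mg/kg. Plasma exposure parameters derived: Cmax, Tmax, terminal half-life after oral dosing, and area under the concentration curve.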

[2] = Tmax in rat at 20 mg/kg, po; format: ADME, organism-based; set-up: dose 20 mg/kg, route oral; settings: in vivo; summary of the method: as §1
[3] = Terminal half life in rat at 20 mg/kg, po; format: ADME, organism-based; set-up: dose 20 mg/kg, route oral; settings: in vivo, read-out: beta t1/2 (converted); summary of the method: as §1
[4] = AUC (0 to t) in rat at 20 mg/kg, po; format: ADME, organism-based; set-up: dose 20 mg/kg, route oral; settings: plasma; summary of the method: as §1
Mus musculus [5] = organism: Mus musculus; experiment: animal or person; settings: ICR, Blood, po, 1 h, read-out: INH
Mus musculus [6] = organism: Mus musculus; experiment: animal or person; settings: ICR, Blood, po, 1 h, read-out: INH; remark: listed apart in the source

SMILES	Cmax [1] [ng/mL]	Tmax [2] [h]	half-life [3] [h]	AUC(0-t) [4] [ng·h/mL]	inhibition in vivo at 3 mg/kg (Mus musculus [5]) [%]	inhibition in vivo at 10 mg/kg (Mus musculus [6]) [%]
N[C@@H](CC(=O)N1CCn2nnc(C(F)(F)F)c2C1)Cc1cc(F)c(F)cc1F.O=C(O)/C=C/C(=O)O	965	0.88	2.53	4560	19	27
N[C@@H](CC(=O)N1CCn2nnc(-c3ccccn3)c2C1)Cc1cc(F)c(F)cc1F.O=C(O)/C=C/C(=O)O	484	1.38	2.67	2510		
N[C@@H](CC(=O)N1CCn2nnc(-c3cnco3)c2C1)Cc1cc(F)c(F)cc1F.O=C(O)/C=C/C(=O)O	475	1.88	1.35	1640		

Continued, in another order:

Cmax [1] [ng/mL]	Tmax [2] [h]	half-life [3] [h]	AUC(0-t) [4] [ng·h/mL]	SMILES	inhibition in vivo at 3 mg/kg (Mus musculus [5]) [%]	inhibition in vivo at 10 mg/kg (Mus musculus [6]) [%]
695	1	2.27	2520	Cl.N[C@@H](CC(=O)N1CCn2nnc(C(F)F)c2C1)Cc1cc(F)c(F)cc1F		
231	0.63	2.23	871	Cl.NC(=O)c1nnn2c1CN(C(=O)C[C@H](N)Cc1cc(F)c(F)cc1F)CC2		
600	0.38	2.18	1130	Cl.N[C@@H](CC(=O)N1CCn2nnc(-c3ccc(C(=O)O)cc3)c2C1)Cc1cc(F)c(F)cc1F		
255	1	1.87	730	Cl.N[C@@H](CC(=O)N1CCn2nnc(-c3ccco3)c2C1)Cc1cc(F)c(F)cc1F		

Source: ChEMBL document CHEMBL1681757, “Discovery of potent dipeptidyl peptidase IV inhibitors derived from β-aminoamides bearing substituted [1,2,3]-triazolopiperidines for the treatment of type 2 diabetes” (Bioorg Med Chem Lett, 2011)
